Source: PubChem
Sampled rows, rich in hits. Any-hit rate of the full collection: about 6.6%.
HER2 expr 66K = Her2 kinase expression inhibition; 0.69% of 65,000 active; SKBR-3 HER2 protein level, AlphaScreen, 18-24 h; stronger effect = lower value; P04626; HER2 level % of control, % at 10 µM;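 active = HER2 level under 5% of the carrier-only control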;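 note: 100% = DMSO carrier and 0% = 500 nM PU-H71 HSP90 inhibitor; lower value means stronger loss of Her2 protein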
M1 antagonist = M1 muscarinic receptor (rat) antagonism. AID 628. B-score at 10 µM. CHO-M1 cells, Fluo-4 calcium, ACh EC80 antagonist mode; stronger effect = lower value. 3.4% of 64,000 active. P08482;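 active = calcium fluorescence response, raw or row-and-column corrected B-score, differing from the plate sample mean either way at a set confidence level, mostly lower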
Target sequence (P08482 whole entry, looked up): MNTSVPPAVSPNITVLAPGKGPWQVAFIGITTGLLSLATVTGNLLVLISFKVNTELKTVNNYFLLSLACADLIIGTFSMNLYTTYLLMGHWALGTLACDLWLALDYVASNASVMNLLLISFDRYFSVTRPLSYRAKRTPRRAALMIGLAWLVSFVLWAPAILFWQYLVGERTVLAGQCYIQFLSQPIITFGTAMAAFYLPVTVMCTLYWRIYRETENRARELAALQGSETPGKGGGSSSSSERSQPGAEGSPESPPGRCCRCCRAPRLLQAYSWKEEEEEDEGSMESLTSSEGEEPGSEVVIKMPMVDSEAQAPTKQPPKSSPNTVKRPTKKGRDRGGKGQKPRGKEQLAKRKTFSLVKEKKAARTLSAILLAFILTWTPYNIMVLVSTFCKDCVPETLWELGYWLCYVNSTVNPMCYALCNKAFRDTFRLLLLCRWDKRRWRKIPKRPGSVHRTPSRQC
HEK293 NFkB inh = lowers PMA/ionomycin-induced NF-kB signal in HEK293 cells; 0.21% of 62,000 active; inhibition, % at 3 µM; AID 465; HEK-293 NF-kB luciferase reporter, luminescence;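 active = inhibition above the mean of all tested compounds plus 3 SD, cut at about 40% in these data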;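 note: 0% = stimulated DMSO wells and 100% = 10 µM reference inhibitor 5653914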
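Timing: 1 h pretreatment, 16 h stimulation, 37 °C; system: HEK-293 cells with stable firefly luciferase reporter driven by four HIV NF-kB elements; doses: 3 µM once, 0.30% DMSO; measured by: luciferase luminescence; control set: DMSO and 10 µM reference inhibitor; repeats: single test; reagent: PMA plus ionomycin mix as NF-kB-activating stimulus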
M1 agonist = agonists of M1 muscarinic receptor; CHO-M1 cells, Fluo-4 calcium fluorescence, agonist mode; stronger effect = higher value; B-score at 10 µM; 3% of 64,000 active;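 active = fluorescence rise, raw or as B-score row- and column-corrected plate score, outside the 99.7% band of its plate's samples, either direction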
JNK3 inh = blocks human JNK3 kinase activity. 0.61% of 60,000 active. P53779. purified JNK3 kinase activity, HTS. inhibition, % at 8 µM; in the data active = inhibition above about 17%;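 note: 0% = DMSO and 100% = reference inhibitor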
BAP1 inh = human BAP1 deubiquitinase inhibition | Q92560 | recombinant BAP1, Ub-AMC hydrolysis fluorescence kinetic; stronger effect = lower value | calls only at 20 µM | 0.48% of 72,000 active | AID 436;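 active = activity remaining at or below 50% of control, provided the compound also passes the data quality filters; inactive = the rest, including low values that fail the filters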;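 note: 100% = DMSO wells rate and 0% = substrate alone blank rate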
M1 antag confirm = M1 muscarinic receptor (rat) antagonism, confirmed. calcium response (max-min fluorescence) at 10 µM. shares compounds with M1 antagonist. 43% of 1,700 active. CHO-M1 cells, Fluo-4 calcium, ACh EC80 antagonism; stronger effect = lower value;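 active = calcium response below the same-plate mean of wells given acetylcholine alone at its 80%-effect dose, minus 3 SD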;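 note: raw fluorescence intensity difference in arbitrary instrument units and not normalized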
mGluR4 antag = mGluR4 (human) activity, M1 antagonist secondary assay | fluorescence response (max-min) at 10 µM | AID 678 | 0.9% of 1,700 active | shares compounds with M1 antagonist | CHO-mGluR4 calcium flux, Fluo-4 fluorescence, glutamate EC80; stronger effect = lower value;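 active = fluorescence response below the plate's average for near-maximal glutamate wells, less 3 SD of those wells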;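 note: raw unnormalized fluorescence span taken in the window right after glutamate addition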
Starred values were filed as active, the others as inactive.

Results for CCN1CCN(CCCNC(=O)c2cc3sccc3n2CC)CC1 ?
HER2 expr 66K: 108; M1 antagonist: -1.6*; HEK293 NFkB inh: 17; M1 agonist: -0.031; JNK3 inh: -2; BAP1 inh: inactive; M1 antag confirm: 611; mGluR4 antag: 231

Results for COc1ccc(NC2=C(Cl)C(=O)N(c3ccc(C)cc3C)C2=O)c(OC)c1 ?
BAP1 inh: inactive

What do the screens show for `CCN(CC)c1ccc(C2CC(=O)NC3=C2C(=O)CC(C)(C)C3)cc1` (configuration not stated)?
HER2 expr 66K: 102; M1 antagonist: -3.2*; HEK293 NFkB inh: 14; M1 agonist: 0.23; JNK3 inh: 3; BAP1 inh: inactive; M1 antag confirm: 381*; mGluR4 antag: 252

What do the screens show for `CN1C(=O)C(O)(C2COC(C)(C)CC2=O)c2ccccc21` (configuration not stated)?
HER2 expr 66K: 107; M1 antagonist: -3.8*; HEK293 NFkB inh: 15; M1 agonist: 1; JNK3 inh: -9; BAP1 inh: inactive; M1 antag confirm: 472*; mGluR4 antag: 237

What do the screens show for `O=C(c1ccc(S(=O)(=O)N2CCCCC2)cc1)N1CCN(Cc2ccc3c(c2)OCO3)CC1`?
HER2 expr 66K: 79; M1 antagonist: -0.61; HEK293 NFkB inh: 9; M1 agonist: 0.059; JNK3 inh: 1; BAP1 inh: inactive

How did COCCn1c(=N)c(C(=O)NCCc2ccc(OC)cc2)cc2c(=O)n3cccc(C)c3nc21 do in these assays?
HER2 expr 66K: 95; M1 antagonist: -4.4*; HEK293 NFkB inh: 10; M1 agonist: 1.2; JNK3 inh: -10; M1 antag confirm: 311*; mGluR4 antag: 208

What do the screens show for `COc1cccc(C(=O)Nc2cc(=O)n(C)c(=O)n2C)c1OC`?
HER2 expr 66K: 98; M1 antagonist: -3.8*; HEK293 NFkB inh: -5; M1 agonist: -0.46; JNK3 inh: 5; BAP1 inh: inactive; M1 antag confirm: 651; mGluR4 antag: 238

How did COc1ccccc1-n1c(C)cc(C(C[N+](=O)[O-])c2ccc(C)cc2)c1C (configuration not stated) do in these assays?
BAP1 inh: inactive

How did CCOC(=O)c1oc2ccc(Br)cc2c1NC(=O)CN1CCN(C)CC1 do in these assays?
HER2 expr 66K: 106; M1 antagonist: -2.9*; HEK293 NFkB inh: 19; M1 agonist: -0.52; JNK3 inh: 5; BAP1 inh: inactive; M1 antag confirm: 450*; mGluR4 antag: 296

What do the screens show for `Oc1c(C(c2ccccc2)N2CCc3ccccc3C2)sc2ncnn12` (configuration not stated)?
HER2 expr 66K: 92; M1 antagonist: -0.31; HEK293 NFkB inh: 8; M1 agonist: -0.94; JNK3 inh: 1; BAP1 inh: inactive

Results for CCN1CCN(Cc2coc3ccc(C)cc3c2=O)CC1 ?
HER2 expr 66K: 119; M1 antagonist: -0.26; HEK293 NFkB inh: 12; M1 agonist: 0.012; JNK3 inh: -6; BAP1 inh: inactive

What do the screens show for `CC1CCCN(C(C(=O)Nc2ccc3c(c2)OCO3)c2ccccc2)C1` (configuration not stated)?
HER2 expr 66K: 84; M1 antagonist: -5*; HEK293 NFkB inh: 19; M1 agonist: 0.16; JNK3 inh: -2; BAP1 inh: inactive; M1 antag confirm: 479*; mGluR4 antag: 253

What do the screens show for `CCCN(CCC)c1nc2ccccc2nc1C(C#N)C(=O)OC(C)COC` (configuration not stated)?
HER2 expr 66K: 113; M1 antagonist: 0.88; M1 agonist: 1.1; JNK3 inh: 1; BAP1 inh: inactive

Results for Cc1ccc(Cl)cc1N1CCN(C(=O)c2ccc(NS(=O)(=O)c3c(C)noc3C)cc2)CC1 ?
HER2 expr 66K: 84; M1 antagonist: -0.53; HEK293 NFkB inh: 20; M1 agonist: 0.67; JNK3 inh: 2; BAP1 inh: inactive

How did O=C(NC12CC3CC(CC(C3)C1)C2)N1CCN(C(=O)C2CCCO2)CC1 (configuration not stated) do in these assays?
HER2 expr 66K: 88; M1 antagonist: -1.8*; HEK293 NFkB inh: 16; M1 agonist: -0.68; JNK3 inh: -4; BAP1 inh: inactive; M1 antag confirm: 542; mGluR4 antag: 209

How did C=CC(C)Sc1nc2c(c(=O)n(C)c(=O)n2C)n1Cc1ccccc1Cl (configuration not stated) do in these assays?
HER2 expr 66K: 93; M1 antagonist: -4.5*; HEK293 NFkB inh: 2; M1 agonist: 0.52; JNK3 inh: -5; BAP1 inh: inactive; M1 antag confirm: 594; mGluR4 antag: 265

What do the screens show for `COc1ccc(-c2cc(C(F)(F)F)nc(N3CCN(C)CC3)n2)cc1`?
HER2 expr 66K: 95; HEK293 NFkB inh: 13

Results for CCOC(=O)N1CCN(CC(O)COc2ccccc2C(C)CC)CC1 (configuration not stated) ?
HER2 expr 66K: 123; M1 antagonist: -0.35; HEK293 NFkB inh: 12; M1 agonist: -0.48; JNK3 inh: 2; BAP1 inh: inactive

How did Cc1cc(C)n(C(=O)c2cc3ccccc3c(=O)o2)n1 do in these assays?
HER2 expr 66K: 96; M1 antagonist: -5.1*; HEK293 NFkB inh: 0; M1 agonist: 0.18; JNK3 inh: 4; BAP1 inh: inactive; M1 antag confirm: 662; mGluR4 antag: 250

How did O=[N+]([O-])c1ccc(Oc2cccc(O)c2)cc1 do in these assays?
BAP1 inh: inactive

How did CCN=C1SC(CC(=O)NC(N)=O)C(=O)N1CC (configuration not stated) do in these assays?
M1 antagonist: 0.0021; HEK293 NFkB inh: 0; M1 agonist: 0.28

What do the screens show for `O=C(Nc1ccc(S(=O)(=O)N2CCCc3ccccc32)cc1)C1CCCO1` (configuration not stated)?
HER2 expr 66K: 113; M1 antagonist: -9.7*; HEK293 NFkB inh: 16; M1 agonist: 0.36; JNK3 inh: -1; BAP1 inh: inactive; M1 antag confirm: 29*; mGluR4 antag: 208

How did COC(=O)[C@H](C)NC(=O)NCc1ccco1 do in these assays?
HER2 expr 66K: 118; M1 antagonist: -4.3*; HEK293 NFkB inh: 7; M1 agonist: -0.23; JNK3 inh: -2; BAP1 inh: inactive; M1 antag confirm: 680; mGluR4 antag: 260

Results for COc1ccc(CCn2c(SCC(=O)Nc3cc(C)on3)nc3ccccc3c2=O)cc1OC ?
HER2 expr 66K: 35; M1 antagonist: -1.4; HEK293 NFkB inh: 13; M1 agonist: 1.7; JNK3 inh: 0; BAP1 inh: inactive

Results for COc1cc(C(=O)Nc2nc3ccc([N+](=O)[O-])cc3s2)cc(OC)c1OC ?
BAP1 inh: inactive

How did CCSCCOC(=O)C1=C(C)NC2=C(C(=O)CC(c3ccc(Cl)cc3)C2)C1c1ccc(N(C)C)cc1 (configuration not stated) do in these assays?
BAP1 inh: inactive

How did Cc1c(C(=O)OCCN2CCCCC2)oc2ccccc12 do in these assays?
HER2 expr 66K: 92; M1 antagonist: -10*; HEK293 NFkB inh: -2; M1 agonist: 0.61; JNK3 inh: -5; BAP1 inh: inactive; M1 antag confirm: 13*; mGluR4 antag: 226
